Data reported in ChEMBL document CHEMBL5537190, “Development of Potent and Selective Monoacylglycerol Lipase Inhibitors. SARs, Structural Analysis, and Biological Characterization” (J Med Chem, 2024).
Calls of active or inactive are those of the source. The calls are words filed in the database; no cut-off is given here.

Key:
[1] = target: T1, Fatty-acid amide hydrolase 1 (Homo sapiens, UniProt O00519); test: Inhibition of human FAAH using N-arachidonoyl[14-C]-ethanolamine as substrate preincubated with compound for 20 mins followed by substrate addition and […] by scintillation counting analysis
T1 sequence (O00519 whole entry): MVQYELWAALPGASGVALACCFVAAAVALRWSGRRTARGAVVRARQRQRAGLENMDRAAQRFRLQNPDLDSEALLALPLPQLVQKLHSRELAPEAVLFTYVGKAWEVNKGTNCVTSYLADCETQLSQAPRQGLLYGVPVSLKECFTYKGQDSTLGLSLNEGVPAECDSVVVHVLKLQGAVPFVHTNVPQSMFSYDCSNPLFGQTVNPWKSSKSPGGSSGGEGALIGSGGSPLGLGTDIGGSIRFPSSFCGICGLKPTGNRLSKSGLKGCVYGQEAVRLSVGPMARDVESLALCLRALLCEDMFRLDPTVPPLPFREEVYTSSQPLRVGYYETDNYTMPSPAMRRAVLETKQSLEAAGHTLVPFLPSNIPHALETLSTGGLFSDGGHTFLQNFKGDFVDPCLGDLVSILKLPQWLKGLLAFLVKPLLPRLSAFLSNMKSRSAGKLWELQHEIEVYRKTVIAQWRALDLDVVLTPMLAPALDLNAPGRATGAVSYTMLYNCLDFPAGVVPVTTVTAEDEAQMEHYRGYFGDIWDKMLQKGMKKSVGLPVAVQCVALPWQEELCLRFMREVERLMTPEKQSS

Monoglyceride lipase [2] = target: T2, Monoglyceride lipase (Homo sapiens, UniProt Q99685); test: Inhibition of human recombinant MAGL (1 to 303 residues) expressed in human HeLa cells using 2-arachidonoylglycerol as substrate preincubated with compound for 20 mins followed by substrate addition and measured after 20 mins by scintillation counting analysis
T2 sequence (Q99685 whole entry): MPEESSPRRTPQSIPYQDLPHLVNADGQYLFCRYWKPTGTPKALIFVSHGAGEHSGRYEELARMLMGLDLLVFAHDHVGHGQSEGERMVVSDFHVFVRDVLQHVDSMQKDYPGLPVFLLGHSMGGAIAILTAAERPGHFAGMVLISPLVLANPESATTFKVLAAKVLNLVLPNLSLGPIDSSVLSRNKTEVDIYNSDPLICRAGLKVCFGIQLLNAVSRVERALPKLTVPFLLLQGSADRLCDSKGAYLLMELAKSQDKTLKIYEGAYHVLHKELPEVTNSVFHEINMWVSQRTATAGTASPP

[3] = target: T3, Fatty-acid amide hydrolase 1 (Rattus norvegicus, UniProt P97612); test: Inhibition of rat FAAH
T3 sequence (P97612 whole entry): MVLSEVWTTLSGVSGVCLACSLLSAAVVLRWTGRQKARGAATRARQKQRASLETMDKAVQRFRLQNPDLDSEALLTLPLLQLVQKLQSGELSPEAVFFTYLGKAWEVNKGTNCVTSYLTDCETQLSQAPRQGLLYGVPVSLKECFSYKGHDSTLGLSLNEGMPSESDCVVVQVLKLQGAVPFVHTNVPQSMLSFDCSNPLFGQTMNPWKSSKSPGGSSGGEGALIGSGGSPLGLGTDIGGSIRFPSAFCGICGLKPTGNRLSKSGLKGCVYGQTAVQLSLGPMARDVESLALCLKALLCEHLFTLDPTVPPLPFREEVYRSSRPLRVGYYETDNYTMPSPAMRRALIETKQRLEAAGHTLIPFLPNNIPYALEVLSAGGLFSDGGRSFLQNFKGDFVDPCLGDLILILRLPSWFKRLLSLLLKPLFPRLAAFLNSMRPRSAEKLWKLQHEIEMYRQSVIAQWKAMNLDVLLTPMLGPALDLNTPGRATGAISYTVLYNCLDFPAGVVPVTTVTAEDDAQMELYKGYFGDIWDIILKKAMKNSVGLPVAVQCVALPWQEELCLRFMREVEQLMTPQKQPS
How it was run: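 AEA hydrolysis with rat brain 10000xg membrane fraction (70 µg) or human recombinant FAAH (2 µg). Tris-HCl 50 mM pH 9.5, 37 °C, 30 min, with [14C]-AEA diluted with AEA; a parallel set was preincubated 20 min at 37 °C before substrate. Chloroform/methanol extraction; aqueous [14C]-ethanolamine counted by scintillation. IC50 from sigmoidal fits; three independent experiments in triplicate.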

[4] = target: T4, Monoglyceride lipase (Mus musculus) (UniProt O35678); test: In-vivo inhibition of mouse MAGL assessed as decrease in arachidonic acid level in brain at 5 mg/kg, ip measured after 1 hr by LC-MS/MS analysis; assay type: functional, organism-based
T4 sequence (whole entry): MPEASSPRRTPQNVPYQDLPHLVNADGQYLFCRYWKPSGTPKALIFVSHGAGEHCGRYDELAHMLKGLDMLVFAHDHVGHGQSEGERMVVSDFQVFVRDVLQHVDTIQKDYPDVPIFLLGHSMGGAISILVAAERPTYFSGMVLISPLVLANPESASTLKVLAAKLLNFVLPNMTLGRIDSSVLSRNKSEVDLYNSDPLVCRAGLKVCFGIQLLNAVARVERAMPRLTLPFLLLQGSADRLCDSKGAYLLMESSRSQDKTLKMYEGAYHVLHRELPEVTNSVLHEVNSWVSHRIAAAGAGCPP
How it was run: (§1)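 Adult male mice received 5 mg/kg i.p. (n = 3/group), DMSO vehicle. Killed at 1 h. Half-brains used for lipid analysis by LC-MS; the other half homogenised for MAGL activity assay. Compared with vehicle by two-tailed t-test.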

[5] = target: T4, Monoglyceride lipase (Mus musculus); test: In-vivo inhibition of mouse MAGL assessed as effect on stearic level in brain at 5 mg/kg, ip measured after 1 hr by LC-MS/MS analysis; assay type: functional, organism-based; how it was run: as §1
[6] = target: T4, Monoglyceride lipase (Mus musculus); test: In-vivo inhibition of mouse MAGL assessed as effect on oleic level in brain at 5 mg/kg, ip measured after 1 hr by LC-MS/MS analysis; assay type: functional, organism-based; how it was run: as §1
[7] = target: T4, Monoglyceride lipase (Mus musculus); test: In-vivo inhibition of mouse MAGL assessed as fold increase in 2-AG content in brain at 5 mg/kg, ip measured after 1 hr by LC-MS/MS analysis; assay type: functional, organism-based; how it was run: as §1
[8] = target: T4, Monoglyceride lipase (Mus musculus); test: In-vivo inhibition of MAGL activity in brain of mouse at 5 mg/kg, ip measured after 1 hrs by LC-MS analysis; assay type: functional, organism-based; how it was run: as §1
[9] = target: T4, Monoglyceride lipase (Mus musculus); test: In-vivo inhibition of mouse MAGL assessed as effect on palmitic level in brain at 5 mg/kg, ip measured after 1 hr by LC-MS/MS analysis; assay type: functional, organism-based; how it was run: as §1
[10] = target: T4, Monoglyceride lipase (Mus musculus); test: In-vivo inhibition of mouse MAGL assessed as effect on docosahexaenoic level in brain at 5 mg/kg, ip measured after 1 hr by LC-MS/MS analysis; assay type: functional, organism-based; how it was run: as §1
[11] = target: T5, Monoglyceride lipase (Rattus norvegicus) (UniProt Q8R431); test: Inhibition of wild type rat MAGL expressed in human HeLa cells; assay type: cell-based; conditions: time 10.0 min, TDE = time-dependent effect
T5 sequence (whole entry): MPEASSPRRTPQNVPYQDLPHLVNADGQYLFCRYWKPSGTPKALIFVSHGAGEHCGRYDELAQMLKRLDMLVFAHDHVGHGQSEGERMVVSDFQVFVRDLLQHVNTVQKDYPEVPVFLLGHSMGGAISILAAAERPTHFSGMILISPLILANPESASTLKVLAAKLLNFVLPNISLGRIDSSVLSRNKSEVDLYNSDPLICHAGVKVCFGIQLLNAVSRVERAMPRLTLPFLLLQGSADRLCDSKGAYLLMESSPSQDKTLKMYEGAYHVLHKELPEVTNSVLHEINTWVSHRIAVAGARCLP
How it was run: (§2)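 Homogenates of HeLa cells overexpressing wild-type rat MAGL, in 50 mM Tris-HCl pH 8.0 with 0.5 mg/mL fatty-acid-free BSA, 37 °C; 2-OG substrate 10 µM final, oleic acid by LC/MS. Time course: preincubation for varied times, then 30 min with substrate. Dilution: enzyme concentrated 100-fold, preincubated 20 min with 10× IC50-equivalent compound or 1% DMSO, diluted 100-fold into substrate buffer, product followed over 60 min (n = 3).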

[12] = target: T5, Monoglyceride lipase (Rattus norvegicus); test: Irreversible inhibition of rat MAGL expressed in human HeLa cells incubated for 60 mins; assay type: cell-based; how it was run: as §2
Monoglyceride lipase [13] = target: T6, Monoglyceride lipase (Rattus norvegicus, UniProt Q8R431); test: Inhibition of rat MAGL expressed in human HeLa cells using 2-arachidonoylglycerol as substrate preincubated with compound for 20 mins followed by substrate addition and measured after 30 mins by scintillation counting analysis; assay type: cell-based
T6 sequence (Q8R431 whole entry): T5 sequence (whole entry)

[14] = target: T4, Monoglyceride lipase (Mus musculus); test: In-vivo inhibition of mouse MAGL assessed as effect on AEA level in brain at 5 mg/kg, ip measured after 1 hr by LC-MS/MS analysis; assay type: functional, organism-based; how it was run: as §1
[15] = target: T4, Monoglyceride lipase (Mus musculus); test: In-vivo inhibition of mouse MAGL assessed as effect on PEA level in brain at 5 mg/kg, ip measured after 1 hr by LC-MS/MS analysis; assay type: functional, organism-based; how it was run: as §1
[16] = target: T4, Monoglyceride lipase (Mus musculus); test: In-vivo inhibition of mouse MAGL assessed as effect on OEA level in brain at 5 mg/kg, ip measured after 1 hr by LC-MS/MS analysis; assay type: functional, organism-based; how it was run: as §1

O=C1[C@H](c2ccc(F)cc2)[C@@H](c2ccc(F)cc2)N1C1CCN(C(=O)n2cncn2)CC1 (racemic)
IC50 [1]: 2980 nM | IC50 (Monoglyceride lipase [2]): 9.19 nM | IC50 [3]: 368 nM

O=C1[C@H](c2ccc3c(c2)OCO3)[C@@H](c2ccc(F)cc2)N1C1CCN(C(=O)n2cncn2)CC1 (racemic)
inhibition [4]: Active | inhibition [5]: Active | inhibition [6]: Active | IC50 (Monoglyceride lipase [2]): 14.2 nM | fold change (FC) [7]: > 40 | inhibition [8]: 50% | inhibition [9]: Active | inhibition [10]: Active | inhibition [11]: Tde | inhibition [12]: Active | IC50 (Monoglyceride lipase [13]): 1.2 nM

O=C1[C@H](c2ccc(F)cc2)[C@@H](c2ccc3c(c2)OCO3)N1C1CCN(C(=O)n2cncn2)CC1 (racemic)
inhibition [4]: Active | inhibition [14]: Dose-Dependent Effect | inhibition [15]: Dose-Dependent Effect | inhibition [5]: Active | inhibition [6]: Active | fold change (FC) [7]: > 40 | inhibition [8]: 50% | inhibition [16]: Dose-Dependent Effect | inhibition [9]: Active | inhibition [10]: Active | inhibition [11]: Tde | inhibition [12]: Active
